From PubChem
CHRM5 PAM – potentiates acetylcholine response at human M5 receptor; P08912; AID 624038; activation, % at 3 µM; CHO-K1 hM5, Fluo-8 calcium, ACh EC20 PAM; 0% = ACh EC20, 100% = ACh EC100; 360,000 tested, 0.3% active;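 active means activation above the run cutoff, the mean activation of all test compounds plus 3 SD, cut at about 18% in these data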
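Assay system: CHO-K1 hM5 cells / Incubation: Fluo-8 loading 80 min at 37 °C plus 30 min room temperature / Technique: Fluo-8 calcium dye fluorescence, kinetic read / Repeats: single replicate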
M4 ag – CHRM4 agonism in calcium assay; P08173; CHO-K1 hM4/Gqi5, Fluo-8 calcium fluorescence; vehicle 0%, full acetylcholine response 100%; activation, % at 3 µM; 360,000 tested, 0.14% active;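 active means activation above the run mean over all test wells plus 3 SD, cut at about 32% in these data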;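 further: peak over basal fluorescence ratio per well then scaled between controls; 0% = DMSO wells and 100% = acetylcholine at EC100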
Target sequence (P08173 whole entry, looked up): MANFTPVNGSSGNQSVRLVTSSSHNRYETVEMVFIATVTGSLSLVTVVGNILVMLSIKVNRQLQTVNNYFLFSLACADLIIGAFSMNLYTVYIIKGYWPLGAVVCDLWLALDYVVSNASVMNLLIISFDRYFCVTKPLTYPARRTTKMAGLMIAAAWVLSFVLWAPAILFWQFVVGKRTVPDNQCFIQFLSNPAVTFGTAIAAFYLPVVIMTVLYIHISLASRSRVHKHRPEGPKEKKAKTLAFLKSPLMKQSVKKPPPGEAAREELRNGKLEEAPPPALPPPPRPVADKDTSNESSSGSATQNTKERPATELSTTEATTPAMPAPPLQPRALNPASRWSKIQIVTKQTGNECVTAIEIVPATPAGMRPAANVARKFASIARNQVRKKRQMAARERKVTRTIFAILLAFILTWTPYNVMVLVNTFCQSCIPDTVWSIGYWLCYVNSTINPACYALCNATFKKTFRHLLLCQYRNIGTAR
M4 antag – blocks acetylcholine activation of human M4 receptor | AID 624125 | 360,000 tested, 0.73% active | inhibition, % at 3 µM | CHO-hM4 cells, ACh EC80, Fluo-8 calcium fluorescence | P08173;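 active means inhibition above its plate's cutoff, the mean inhibition of sample wells plus 3 SD, cut at about 27% in these data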;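 further: 0% = acetylcholine EC80 with DMSO and 100% = DMSO without agonist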
M4 PAM – potentiates acetylcholine response at human M4 receptor | 360,000 tested, 0.4% active | P08173 | AID 624126 | CHO-K1 hM4/Gqi5, Fluo-8 calcium fluorescence, ACh EC20; 0% = ACh EC20, 100% = maximal ACh | activation, % at 3 µM;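 active means activation above its plate's cutoff, the mean activation of sample wells plus 3 SD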
CHRM5 antagonist – CHRM5 antagonism in calcium assay | 360,000 tested, 0.59% active | CHO-hM5 cells, Fluo-8 calcium fluorescence, ACh EC80 | AID 624040 | inhibition, % at 3 µM;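 active means inhibition above a per-plate cutoff, the mean of that plate's test compounds plus 3 SD, cut at about 27% in these data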;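 further: 0% = acetylcholine EC80 with DMSO and 100% = DMSO without agonist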
CHRM5 agonist – agonists of human muscarinic M5 receptor (CHRM5) | activation, % at 3 µM | AID 624037 | CHO-K1 hM5 cells, Fluo-8 calcium fluorescence; 0% DMSO wells, 100% maximal acetylcholine response | P08912 | 360,000 tested, 0.19% active;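 active means activation above the run's mean over test compounds plus 3 SD, cut at about 23% in these data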;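 further: signal is peak over basal fluorescence ratio across the kinetic read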
* = called active by the depositor; ! = a repeat was not active. Compounds with a hit are over-represented: about 1.9% of the library has one in this group of screens.

SMILES	CHRM5 PAM	M4 ag	M4 antag	M4 PAM	CHRM5 antagonist	CHRM5 agonist
COc1ccc(-n2nnnc2C(c2ccccc2OC(F)(F)F)N2CCN(C/C=C/c3ccccc3)CC2)cc1 (stereo not drawn)	-19	1	-26	-8	5	-6
Cc1ccc(-n2nnnc2CNC(=O)c2ccc(Br)o2)cc1C	3	1	-1	1	5	-5
Cc1cc2cc(CNC(=O)c3ccc(S(=O)(=O)N4CCOCC4)cc3)ccc2n1C	-7	2	39*	-16	2	-2
CSc1ncc2[nH]c(C(O)c3ccccc3)nc2n1 (stereo not drawn)	-11	10	-10	18*	17	6
Cc1ccc2c(C)c(C(=O)NCc3ccc(S(N)(=O)=O)cc3)oc2c1C	27*	2	-8	4	4	4
O=C(NCC1CCCO1)c1ccc(Cl)c(NS(=O)(=O)c2ccc(F)cc2)c1 (stereo not drawn)	3	1	0	2	1	-1
CC(=O)c1c(C)[nH]c(C(=O)NCc2cccc(Cl)c2)c1C	-10	3	10	-15	5	5
COc1ccc(CN2CCN(C(=O)CC(C)C)CC2)cc1OC	1	1	0	5	1	-1
CC(C)CC1CCCCC1OC(=O)C[N+]1(C)CCCCC1 (stereo not drawn)	-16	1	87*	-20	97*	-11
Cc1ccc(N(CC(=O)NCCc2ccccc2)C(=O)c2csnn2)cc1	-2	1	12	1	6	-2
COC(=O)c1ccc(N2CCOCC2)c(NC(=O)c2ccco2)c1	7	0	28*	-8	3	-4
CCC1CCc2c(sc3nc(SCC(=O)NCc4ccco4)n(-c4ccccc4)c(=O)c23)C1 (stereo not drawn)	1	0	6	0	-2	1
CCCCN1CC(=O)N2[C@H]3c4ccccc4OC[C@@H]3[C@H](c3ccccc3)[C@]2(C)C1=O	-2	5	0	-4	8	4
N=C(N)c1ccc(O)cc1	1	1	-9	28*	-2	0
COc1cccc(CNc2nc(NCc3ccccc3)nc3ccsc23)c1	-21	58*	44*	-16	45*	31*
CC(=O)c1c(N2CCCC2)nc(=S)n(-c2ccccc2)c1C	-4	1	47*	-17	5	-8
Cc1cc(C)c(CN2CCN(C(=O)Cn3cnc4c(NCc5ccccc5)ncnc43)CC2)c(C)c1	-11	9	11	-12	17	0
O=C(O)[C@H](Cc1c[nH]c2ccccc12)Nc1ncccc1[N+](=O)[O-]	4	0	4	0	8	0
CC(C)(C)NC(=O)CN(Cc1cccs1)C(=O)CNS(=O)(=O)c1ccc(F)cc1	7	3	-6	9	-4	3
Fc1cccc(F)c1/C=N/NC(=S)Nc1cccnc1	-3	0	11	-3	6	-3
c1ccc(CC2CCN(c3ncnc4sccc34)CC2)cc1	-32	12	20	-23	38*	-1
Cc1cc(C(=O)N2CCN(c3ccc([N+](=O)[O-])cc3)CC2)c(C)o1	-13	6	-8	-2	9	2
COC(=O)c1ccc(CN2CCC(CO)(Cc3cccc(OC)c3)CC2)cc1	-12	3	18	-19	5	-10
C[C@@H]1CN([C@@H](C)CO)S(=O)(=O)c2ccc(Br)cc2O[C@@H]1CN(C)Cc1cccnc1	-3	0	7	-4	5	0
Nc1ccc(C(=O)O)c(O)c1	-1	2	43*!	8	0	0
Nc1[nH]nc2nc(N3CCCC3)nc(-c3ccccc3)c12	25*	0	2	-6	-7	-3
Cc1ccc(S(=O)(=O)NCCC(=O)N2CCN(c3ccccc3)CC2)cc1C	-5	6	-9	11	9	1
COCCNc1nc(NCc2cccs2)nc2ccsc12	-21	159*	92*	-16	81*	96*
